# Assay results from different studies.
# Lines come from different studies, so protocols differ.
# APC: Adenomatous polyposis coli protein (APC, Homo sapiens, UniProt P25054)
# AMY1A: Alpha-amylase 1A (AMY1A, Homo sapiens, UniProt P0DUB6)
# EGFR: Epidermal growth factor receptor (EGFR, Homo sapiens, UniProt P00533)
# Ephx2: Bifunctional epoxide hydrolase 2 (Ephx2, Mus musculus, UniProt P34914)
SMILES,target,effect on,mode,method,IC50 [nM]
CC(C)C[C@H](NC(=O)[C@H](Cc1ccc2ccccc2c1)NC(=O)[C@H](CCC(=O)O)NC(=O)c1ccccc1)C(=O)NC1CC1c1ccccc1 (stereo partly drawn),APC,ligand displacement,,FP,77600
COc1ccc2nc3cc(Cl)ccc3c(Nc3cc(CN4CCCC4)c(O)c(CN4CCCC4)c3)c2n1,"Palmitoyl-protein thioesterase 1 (Homo sapiens, UniProt P50897)",enzyme activity,inhibitor,,> 125000
Oc1ccc(/C=C/c2cc(O)cc(O)c2)cc1,AMY1A,enzyme activity,inhibitor,,> 100000
Cc1ncc(CN2CCc3ccccc3C2)c2cc(C(=O)c3ccc4c(c3)OCCO4)oc12,EGFR,enzyme activity,inhibitor,ADP detection,12.9
O=C(Nc1ccc(-c2ccc3ccccc3n2)cc1)C1CCN(S(=O)(=O)c2ccccc2Cl)CC1,Ephx2,enzyme activity,inhibitor,fluorescence,182
CC(C)C[C@H](NC(=O)[C@H](Cc1ccc2ccccc2c1)NC(=O)[C@H](CCC(=O)O)NC(=O)c1cccc(C(F)(F)F)c1)C(=O)NC1CC1c1ccccc1 (stereo partly drawn),APC,ligand displacement,,FP,10700
O=C(Nc1ccc(-c2ccc3cccnc3c2)cc1)C1CCN(S(=O)(=O)c2ccccc2Cl)CC1,Ephx2,enzyme activity,inhibitor,fluorescence,38.2
OC[C@H]1O[C@@H](Oc2cc3c4c(c2)[C@@H]([C@@H]2c5cc(O)cc6c5[C@@H](c5cc(O)cc(O)c5[C@H]2c2ccc(O)cc2)[C@H](c2ccc(O)cc2)O6)[C@H](c2ccc(O)cc2)c2c(O)cc(O)cc2[C@H]4[C@H](c2ccc(O)cc2)O3)[C@H](O)[C@@H](O)[C@@H]1O,AMY1A,enzyme activity,inhibitor,,> 100000
Cc1c(Cc2ccccc2)c(=O)oc2c(C)c(OCC(=O)NN=Cc3ccccc3)ccc12,EGFR,enzyme activity,inhibitor,ATP luminescence,307
CC(C)C[C@H](NC(=O)[C@H](Cc1ccc2ccccc2c1)NC(=O)[C@H](CCC(=O)O)NC(=O)C1CCCCC1)C(=O)NC1CC1c1ccccc1 (stereo partly drawn),APC,ligand displacement,,FP,21900
Cc1ccc2c(-c3cc4c(CN5CCN(Cc6ccccn6)CC5)cnc(C)c4o3)cc(=O)oc2c1,"Epidermal growth factor receptor (EGFR, Homo sapiens, UniProt P00533, C797S/L858R/T790M)",enzyme activity,inhibitor,ADP detection,5.77
O=C(Nc1ccc(-c2ccnc3ccccc23)cc1)C1CCN(S(=O)(=O)c2ccccc2Cl)CC1,Ephx2,enzyme activity,inhibitor,fluorescence,28.6
CC(C)C[C@H](NC(=O)[C@H](Cc1ccc2ccccc2c1)NC(=O)[C@H](CCC(=O)O)NC(=O)c1ccncc1)C(=O)NC1CC1c1ccccc1 (stereo partly drawn),APC,ligand displacement,,FP,72400
Cc1ncc(CN2CCN(Cc3ccccn3)CC2)c2cc(C(=O)c3ccc4c(c3)OCCO4)oc12,EGFR,enzyme activity,inhibitor,ADP detection,40.5
O=C(Nc1ccc(-c2cccc3cccnc23)cc1)C1CCN(S(=O)(=O)c2ccccc2Cl)CC1,Ephx2,enzyme activity,inhibitor,fluorescence,95.9
